Only some compounds are listed: those with a hit (about 3.7% of all), similar ones and a draw of the others.
Kir21 inh: inhibitors of mouse Kir2.1 inward-rectifier potassium channel. P35561. HEK293-Kir2.1, FluxOR thallium flux fluorescence; hits give low values. B-score at 10 µM. 0.85% of 310,000 active. AID 1672;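 active means fluorescence ratio B-score at or below minus 3 SD of library scores, with starting-brightness B-score within 2 SD, cut at about -4.2 in these data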;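 further: channel flux triggered by added potassium and thallium sulfate stimulus; B-score of peak minus minimum fluorescence over baseline after thallium stimulus; more negative B-score means stronger Kir2.1 block with less thallium influx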
KCNK3 inh: human KCNK3 channel inhibition, primary screen. AID 602410. CHO-KCNK3 thallium flux, FluxOR fluorescence; hits give low values. O14649. B-score at 10 µM. 0.84% of 340,000 active;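 active means B-score under library mean minus 4 SD, starting fluorescence ratio at most library mean plus 5 SD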;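 further: more negative B-score means stronger inhibition of thallium flux through KCNK3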
KCNQ1 pot: human KCNQ1 channel potentiation or activation; P51787; CHO-K1 KCNQ1, thallium flux FluxOR fluorescence; hits give high values; B-score at 10 µM; 0.35% of 310,000 active;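 active means fluorescence ratio B-score, a plate-corrected score, at least three library SD, with initial intensity B-score within 5 SD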
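Assay system: CHO-K1 cells stably expressing KCNQ1; Medium: assay buffer with matched DMSO; Also added: K+/Tl+ depolarizing stimulus; Dosing: single dose; Timing: dye 90 min, compound 20 min, room temperature; Measured by: kinetic FluxOR thallium fluorescence, 10-s 1-Hz baseline, 110-s post-stimulus read; Read-out: peak-minus-minimum fluorescence over initial fluorescence, negative-control normalized, B-scored.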
hERG protect: hERG (human) protection from proarrhythmic block; Q12809; CHO-hERG, FluxOR thallium flux, dofetilide IC70 present; activation (rescue from dofetilide block), less the hit threshold, % at 10 µM; 0.51% of 310,000 active;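 active means activation above the mean of controls blocked by dofetilide plus 5 SD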;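 further: thallium influx through hERG after potassium depolarization seen as dye fluorescence rise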
KCNQ1 inh: human KCNQ1 channel inhibition; 1.3% of 310,000 active; AID 2642; B-score at 10 µM; P51787; CHO-K1 KCNQ1, FluxOR thallium flux fluorescence; hits give high values;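 active means compounds whose thallium flux B-score, printed positive for inhibition, exceeds three library SD while starting fluorescence stays within three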;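 further: channel opened by potassium depolarization with thallium stimulus after 20 min compound exposure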
KCNK9 inh: blocks the human KCNK9 two-pore domain potassium channel | AID 488922 | Q9NPC2 | HEK293 KCNK9, FluxOR thallium flux fluorescence; hits give low values | 1.2% of 310,000 active | B-score at 10 µM;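 active means ratio B-score over 3 SD below the library mean, with starting fluorescence within 5 SD of its mean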;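 further: negative B-score means less thallium flux so channel inhibition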
Target sequence (Q9NPC2 whole entry, looked up, the tested form may be a part): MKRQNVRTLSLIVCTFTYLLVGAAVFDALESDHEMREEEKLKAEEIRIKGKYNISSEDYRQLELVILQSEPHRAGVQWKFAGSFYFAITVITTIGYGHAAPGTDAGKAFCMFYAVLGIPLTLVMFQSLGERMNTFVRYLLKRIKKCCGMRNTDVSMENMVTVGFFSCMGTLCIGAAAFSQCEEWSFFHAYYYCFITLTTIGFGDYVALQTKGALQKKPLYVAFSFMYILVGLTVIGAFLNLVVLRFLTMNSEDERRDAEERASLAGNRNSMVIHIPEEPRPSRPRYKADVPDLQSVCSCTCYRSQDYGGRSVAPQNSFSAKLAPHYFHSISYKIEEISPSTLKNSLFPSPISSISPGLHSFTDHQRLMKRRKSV
KCNK9 block conf: confirmation of human KCNK9 potassium channel inhibitors | shares compounds with KCNK9 inh | HEK293 KCNK9 cells, FluxOR thallium flux fluorescence | inhibition, % at 10 µM | 43% of 4,900 active;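 active means thallium signal inhibited by more than 5 SD of the compound-free buffer control wells, on both duplicate plates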;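 further: 0% = assay buffer control wells without compound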
Kir2-1 spec: tests whether KCNK9 modulators also affect mouse Kir2.1; shares compounds with KCNK9 inh; Kir2.1 cells, FluxOR thallium flux fluorescence; inhibition, % at 10 µM; 4% of 4,900 active; AID 492993;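 active means thallium signal drop more than 5 SD beyond the mean of the no-compound control wells, seen in both duplicate plates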;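 further: signal is fluorescence rise after thallium addition divided by baseline fluorescence; plate controls were assay buffer only for no effect and full block by chlorpromazine control for full effect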
HEK293 Tl ctr: non-induced cell nonspecific activity of KCNK9 modulators. inhibition, % at 10 µM. 40% of 4,900 active. non-induced KCNK9-HEK293, FluxOR thallium flux. AID 492997. shares compounds with KCNK9 inh;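 active means thallium signal drop beyond 5 SD of the untreated control mean, on both duplicate plates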;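 further: plate controls were buffer only IC0 wells for no effect and SID17386958 at its maximal inhibitory level for full effect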
Active calls of the source: *; i = inactive; x = not tested or not shown.

SMILES	Kir21 inh	KCNK3 inh	KCNQ1 pot	hERG protect	KCNQ1 inh	KCNK9 inh	KCNK9 block conf	Kir2-1 spec	HEK293 Tl ctr
Cc1ccc(C)c(NS(=O)(=O)c2cc(C(=O)Nc3ccccc3-c3ccccc3)ccc2C)c1	0.35	-9.86*	i	-12.4	i	-11.6*	42.5%*	i	41.5%*
CCN(CC1CCCN(CCc2cccc(OC)c2)C1)C(=O)c1ccoc1C (stereo not drawn)	0.5	i	i	-2.9	i	i	x	x	x
CCN(CC)S(=O)(=O)c1cc(NC(=O)C(C)N(C)CC(=O)Nc2c(C)cccc2C)ccc1C (stereo not drawn)	-1.22	i	i	-10.9	i	-10.3*	52.5%*	i	36.0%*
O=C(CSc1ccc(-c2ccc(Cl)cc2)nn1)N1CCCc2ccccc21	1.27	i	i	-15.4	i	i	i	i	i
COC(=O)CNC(c1ccccc1)c1cc(Br)ccc1NC(=O)CNC(=O)OCc1ccccc1 (stereo not drawn)	1.24	i	i	-6.3	i	-14.7*	63.5%*	i	32.5%*
c1ccc(Cc2noc(CN3CCN(Cc4ccc5c(c4)OCO5)CC3)n2)cc1	-1.11	i	i	-11.4	i	i	i	i	i
COC(=O)c1ccc(/C=N/N2CCN(Cc3ccc(C)cc3C)CC2)cc1	0.19	i	i	-12.5	i	i	i	i	i
CC(Sc1cccc[n+]1[O-])C(=O)Nc1cccc([N+](=O)[O-])c1 (stereo not drawn)	0.01	i	i	-4.4	i	i	x	x	x
COc1cc(/C(C)=C/c2ccccc2)c2c(c1)oc1ccccc12	2.08	x	i	0.1	i	i	x	x	x
CCCCn1c(N)c(N(CCOC)C(=O)COC(=O)C(C)(C)Oc2ccc(Cl)cc2)c(=O)[nH]c1=O	-0.96	i	i	-17.4	i	i	x	x	x
Cc1ccc(C(=O)N2N=C(c3ccccc3)CC2(O)C(F)(F)F)o1 (stereo not drawn)	1.03	i	i	-12.7	i	-11*	55.0%*	i	31.5%*
Cc1cc(Cl)cc2c(N=Nc3ccccc3C(=O)O)c(O)[nH]c12	0	i	i	-9.2	i	i	i	i	i
Cc1ccc(NC(=O)CN2CCCC2c2cccn2C)c(Br)c1 (stereo not drawn)	x	i	x	x	x	x	x	x	x
CC(C)CCNC(=O)c1onc(CSc2ccc(Cl)cc2)c1C(=O)NCCC(C)C	1.02	i	i	-13.9	i	i	i	i	i
C=CCn1c(SCC2CCCCO2)nc2sc(CC)cc2c1=O (stereo not drawn)	0.28	i	i	-10.5	i	i	i	i	33.5%*
CC1C(=NO)C(C)C(c2ccccc2)NC1c1ccccc1 (stereo not drawn)	-2.48	i	i	-14.3	i	i	x	x	x
CSc1nc(C(=O)N2CCCC(Nc3ccc(C)c(C)c3)C2)cs1 (stereo not drawn)	-2.82	i	i	-6.7	i	i	i	i	i
Cc1ccc(N2C(=O)CSC2c2ccc3c(c2)OCO3)cc1 (stereo not drawn)	-2.68	i	i	-7.8	i	i	x	x	x
CCOC(=O)C1=C(C)N=C2SC(C)C(=O)N2C1c1cccc(F)c1 (stereo not drawn)	-0.02	i	i	-13.9	6*	-16.6*	64.5%*	i	60.5%*
CCc1noc(C)c1C(=O)Nc1nc2c(C)cc(C)cc2s1	0.44	i	i	-17.2	i	i	x	x	x
Cc1ccc(Nc2nc(N3CCOCC3)c3ccccc3n2)cc1	-0.02	i	i	-13.5	i	i	x	x	x
CN(CC(=O)Nc1ccc(F)c(F)c1F)C(=O)C1CCCO1 (stereo not drawn)	0.06	i	i	-6.5	i	i	x	x	x
Cc1cc(C)c(-c2csc(NC(=O)C3=COCCO3)n2)c(C)c1	0.02	i	i	-5.9	i	i	i	i	i
COc1ccccc1C#Cc1ccc2c(=O)c3ccccc3n(C)c2c1	0.46	i	i	-23.1	i	-9.73*	44.0%*	i	i
Cc1ccc(C(=O)OCC(=O)N2CCC(C)CC2)cc1S(=O)(=O)N1CCCCC1	-2.77	i	i	-9.2	i	i	i	i	i
SMILES	Kir21 inh	KCNK3 inh	KCNQ1 pot	hERG protect	KCNQ1 inh	KCNK9 inh	KCNK9 block conf	Kir2-1 spec	HEK293 Tl ctr
Cc1cccc(NC(=O)C2Cc3ccccc3O/C2=N\O)c1 (stereo not drawn)	-1.12	i	i	-10.3	i	i	x	x	x
Cc1cc(/C=C2\C(=N)N3N=C(S(C)(=O)=O)SC3=NC2=O)c(C)n1Cc1ccccc1	0.2	i	i	-4.7	i	i	i	i	i
Cc1cc(C)c(NC(=O)/C(C#N)=C/c2ccc(OCc3ccc(F)cc3)cc2)c(C)c1	0	i	i	-11.4	i	i	i	i	i
CC(C)Cc1cc(C(=O)N2CCCC(CO)(Cc3ccc(F)cc3F)C2)n[nH]1 (stereo not drawn)	-1.99	i	i	-7.2	i	i	x	x	x
Cc1ccccc1N1CCN(C2CCCN(C(=O)c3cnsn3)C2)CC1 (stereo not drawn)	1	i	i	-10.0	i	i	i	i	i
CCC(C(=O)NCCCc1ccccc1)c1ccccc1 (stereo not drawn)	-3.86	i	i	-13.8	i	i	x	x	x
O=C(Cc1ccc2ccccc2c1)NC(Cc1ccccc1)C(=O)O (stereo not drawn)	x	i	x	x	x	x	x	x	x
COc1ccc(C2C(C(C)=O)=C(Nc3ccccc3)CC(C)(O)C2C(C)=O)cc1OC (stereo not drawn)	-0.26	i	i	2.8	i	i	x	x	x
Oc1ccccc1C1=NN(c2ccccc2)C(c2ccc(F)cc2)C1 (stereo not drawn)	2.53	i	i	-5.2	i	i	x	x	x
Cc1ccc(/C=N/NC(=O)c2ccccc2OCc2ccc(F)cc2)o1	2.25	i	i	-6.1	i	i	x	x	x
Cc1ccc(C(=O)NCCc2cccc(Cl)c2)cc1[N+](=O)[O-]	-1.85	i	i	-10.4	i	i	i	i	i
COc1cc(C)c(C(=O)Oc2cc(C)c(C(=O)O)c(O)c2C)c(OC)c1C	-0.02	i	i	-9.2	i	i	i	i	i
CCOC(=O)C(NC(=O)c1ccccc1Cl)(Nc1ccc(C(F)(F)F)cc1)C(F)(F)F (stereo not drawn)	-0.17	i	i	-7.0	i	-11.6*	66.0%*	i	42.5%*
Cn1cc(SCC(=O)N2CCCc3ccccc32)c2ccccc21	-6.81*	i	i	-13.1	i	i	i	38.0%*	i
COc1ccccc1C(=O)N/N=C/C(C)=C/c1ccccc1	-0.12	i	i	-5.5	i	-10.3*	47.5%*	i	30.0%*
CCCOc1ccccc1N/C(=N/c1nc(C)cc(C)n1)NC(=O)COc1ccc(OC)cc1	-0.38	i	i	-15.2	10*	-26.6*	77.0%*	i	41.0%*
